Test results taken from ChEMBL document CHEMBL1137876, “Synthesis and biological evaluation of novel cytotoxic phospholipids for prostate cancer” (Bioorg Med Chem Lett, 2004).

How the values were obtained:
[1] = Concentration required to inhibit proliferation of PPC-1 prostate cancer cell lines; type: functional, cell-based; details: Homo sapiens
Method in brief: (§1)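 SRB assay. Cells were exposed to compound at 0–100 µM for 96 h, then fixed with 10% trichloroacetic acid, washed five times with water, air dried overnight and stained with SRB. Protein-bound dye was read at 540 nm.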

PC-3 [2] = experiment: Concentration required to inhibit proliferation of PC-3 prostate cancer cell lines; NA denotes not active; type: functional, cell-based, Homo sapiens; method in brief: as §1
DU-145 [3] = experiment: Concentration required to inhibit proliferation of DU-145 prostate cancer cell lines; NA denotes not active; type: functional, cell-based, Homo sapiens; method in brief: as §1
CHO = experiment: Concentration required to inhibit tumor growth in CHO cells; type: functional, cell-based; details: Cricetulus griseus; method in brief: as §1
[4] = Concentration required to inhibit tumor growth in RH7777 cells; type: functional, cell-based; method in brief: as §1
[5] = Concentration required to inhibit proliferation of TSU prostate cancer cell lines; NA denotes not active; type: functional, cell-based, Homo sapiens; method in brief: as §1
LNCaP [6] = experiment: Concentration required to inhibit proliferation of LNCaP prostate cancer cell lines; NA denotes not active; type: functional, cell-based, Homo sapiens; method in brief: as §1
LNCaP [7] = experiment: Concentration required to inhibit proliferation of LNCaP prostate cancer cell lines; type: functional, cell-based; details: Homo sapiens; method in brief: as §1
DU-145 [8] = experiment: Concentration required to inhibit proliferation of DU-145 prostate cancer cell lines; type: functional, cell-based; details: Homo sapiens; method in brief: as §1
PC-3 [9] = experiment: Concentration required to inhibit proliferation of PC-3 prostate cancer cell lines; type: functional, cell-based; details: Homo sapiens; method in brief: as §1
[10] = Concentration required to inhibit proliferation of TSU prostate cancer cell lines; type: functional, cell-based; details: Homo sapiens; method in brief: as §1

**Q.** Which IC50 [1] does the source give for `CCCCCCCC/C=C/CCCCCCCCC(=O)NCCO` here?
**A.** > 20 µM

**Q.** And the IC50 (PC-3 [2])?
**A.** Not Active

**Q.** What about the IC50 (DU-145 [3]) of the same compound?
**A.** Not Active

**Q.** And the IC50 (CHO)?
**A.** > 20 µM

**Q.** What about the IC50 [4] of the same compound?
**A.** > 20 µM

**Q.** What about the IC50 [5] of the same compound?
**A.** Not Active

**Q.** And the IC50 (LNCaP [6])?
**A.** Not Active

**Q.** With `CCCCCCCCNC(=O)[C@H](CO)NC(=O)CCCCCCC` as the compound, how does the IC50 (LNCaP [7]) read?
**A.** > 100 µM

**Q.** What about the IC50 [1] of the same compound?
**A.** 81.2 µM

**Q.** What about the IC50 (DU-145 [8]) of the same compound?
**A.** > 100 µM

**Q.** And the IC50 (CHO)?
**A.** > 100 µM

**Q.** What about the IC50 (PC-3 [9]) of the same compound?
**A.** 81.5 µM

**Q.** What about the IC50 [10] of the same compound?
**A.** 93.8 µM

**Q.** With `CCCCCCCC/C=C/CCCCCCCCC(=O)NCCOP(=O)(O)O` as the compound, how does the IC50 [1] read?
**A.** 50 µM

**Q.** What about the IC50 (DU-145 [8]) of the same compound?
**A.** > 50 µM

**Q.** What about the IC50 (CHO) of the same compound?
**A.** > 50 µM

**Q.** What about the IC50 (PC-3 [9]) of the same compound?
**A.** > 50 µM

**Q.** And the IC50 [4]?
**A.** > 50 µM

**Q.** And the IC50 [10]?
**A.** > 50 µM

**Q.** What about the IC50 (LNCaP [6]) of the same compound?
**A.** Not Active

**Q.** For `O=c1[nH]cc(F)c(=O)[nH]1` [FLUOROURACIL], which IC50 (LNCaP [7]) is on record?
**A.** 4.9 µM

**Q.** Which IC50 (LNCaP [7]) does the source give for `CCCCCCCC/C=C/CCCCCCCCNC(=O)[C@@H](N)CO` here?
**A.** 6.6 µM

**Q.** And the IC50 [1]?
**A.** 5.1 µM

**Q.** What about the IC50 (DU-145 [8]) of the same compound?
**A.** 6.9 µM

**Q.** And the IC50 (CHO)?
**A.** 5.2 µM

**Q.** And the IC50 (PC-3 [9])?
**A.** 5.9 µM

**Q.** What about the IC50 [4] of the same compound?
**A.** 6.8 µM

**Q.** And the IC50 [10]?
**A.** 5.5 µM
